# According to ChEMBL document CHEMBL2390929, “New nitric oxide donating 1,2,4-triazole/oxime hybrids: synthesis, investigation of anti-inflammatory, ulceroginic liability and antiproliferative activities” (Bioorg Med Chem, 2013):
# Experiments:
# A498 = assay: Cytotoxicity against human A498 cells assessed as cell growth at 10^-5 M after 48 hrs by SRB assay; type: functional; conditions: A498, 48 h, read-out: Activity
# Summary of the method: (§1)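 NCI 60-cell-line primary one-dose screen across nine tumour subpanels. Compound added at a single concentration of 10^-5 M and cultures incubated 48 h. Endpoint was sulforhodamine B protein staining read spectrophotometrically, with growth expressed as percent of untreated control cells.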
# HL-60(TB) = assay: Cytotoxicity against human HL-60(TB) cells assessed as cell growth at 10^-5 M after 48 hrs by SRB assay; type: functional; conditions: HL-60, 48 h, read-out: Activity
# Summary of the method: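 NCI 60-cell-line one-dose screen: compound added to cultures at a single concentration of 10^-5 M, incubated 48 h. End point by sulforhodamine B protein staining, read spectrophotometrically. Value is percent growth of treated cells relative to untreated control cells.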
# SK-OV-3 = assay: Cytotoxicity against human SKOV3 cells assessed as cell growth at 10^-5 M after 48 hrs by SRB assay; type: functional; conditions: SK-OV-3, 48 h, read-out: Activity
# Summary of the method: (§2)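 NCI-60 one-dose screen across nine tumour subpanels. Each agent added once at 10^-5 M, cultures incubated 48 h. Endpoint is sulforhodamine B protein staining read spectrophotometrically. Output is percent growth of treated cells relative to untreated controls.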
# T47D = assay: Cytotoxicity against human T47D cells assessed as cell growth at 10^-5 M after 48 hrs by SRB assay; type: functional; conditions: read-out: Activity; summary of the method: as §2
# [1] = Induction of nitric oxide release in phosphate buffer at pH 7.4 at 0.1 mM after 4 hrs by Griess method in presence of 0.5 mM of N-acetylcysteine; type: physicochemical; conditions: pH 7.4, 4 h, 100 µM
# Summary of the method: (§3)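 Compound in DMF diluted to final 10^-4 M in 1:1 50 mM phosphate buffer pH 7.4/MeOH with 5×10^-4 M N-acetylcysteine, 37 °C. Aliquot mixed with Griess reagent, 10 min at room temperature, A546 read. Nitrite quantified against sodium nitrite standards (10–80 nmol/mL); NO expressed as mol/mol. n = 4 reaction mixtures per compound.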
# Malme-3M = assay: Cytotoxicity against human MALME-3M cells assessed as cell growth at 10^-5 M after 48 hrs by SRB assay; type: functional; conditions: read-out: Activity; summary of the method: as §1
# NCI/ADR-RES = assay: Cytotoxicity against human NCI/ADR-RES cells assessed as cell growth at 10^-5 M after 48 hrs by SRB assay; type: functional; conditions: read-out: Activity; summary of the method: as §1
# HCC 2998 = assay: Cytotoxicity against human HCC2998 cells assessed as cell growth at 10^-5 M after 48 hrs by SRB assay; type: functional; conditions: HCC 2998, 48 h, read-out: Activity; summary of the method: as §1
# NCI-H522 = assay: Cytotoxicity against human NCI-H522 cells assessed as cell growth at 10^-5 M after 48 hrs by SRB assay; type: functional; conditions: NCI-H522, 48 h, read-out: Activity; summary of the method: as §1
# [2] = Induction of nitric oxide release in phosphate buffer at pH 7.4 at 0.1 mM after 1 hr by Griess method in presence of 0.5 mM of N-acetylcysteine; type: physicochemical; conditions: pH 7.4, 1 h, 100 µM; summary of the method: as §3
# NCI-H226 = assay: Cytotoxicity against human NCI-H226 cells assessed as cell growth at 10^-5 M after 48 hrs by SRB assay; type: functional; conditions: NCI-H226, 48 h, read-out: Activity; summary of the method: as §1
# CCRF-CEM = assay: Cytotoxicity against human CCRF-CEM cells assessed as cell growth at 10^-5 M after 48 hrs by SRB assay; type: functional; conditions: read-out: Activity; summary of the method: as §1
# HOP-62 = assay: Cytotoxicity against human HOP62 cells assessed as cell growth at 10^-5 M after 48 hrs by SRB assay; type: functional; conditions: HOP-62, 48 h, read-out: Activity; summary of the method: as §1
# NCI-H23 = assay: Cytotoxicity against human NCI-H23 cells assessed as cell growth at 10^-5 M after 48 hrs by SRB assay; type: functional; conditions: NCI-H23, 48 h, read-out: Activity; summary of the method: as §1
# MDA-MB-468 = assay: Cytotoxicity against human MDA-MB-468 cells assessed as cell growth at 10^-5 M after 48 hrs by SRB assay; type: functional; conditions: MDA-MB-468, 48 h, read-out: Activity; summary of the method: as §1
# LOX IMVI = assay: Cytotoxicity against human LOXIMVI cells assessed as cell growth at 10^-5 M after 48 hrs by SRB assay; type: functional; conditions: read-out: Activity; summary of the method: as §1
# 786-0 = assay: Cytotoxicity against human 786-0 cells assessed as cell growth at 10^-5 M after 48 hrs by SRB assay; type: functional; conditions: 786-0, 48 h, read-out: Activity; summary of the method: as §1
# [3] = Cytotoxicity against human EKVX cells assessed as cell growth at 10^-5 M after 48 hrs by SRB assay; type: functional; conditions: read-out: Activity; summary of the method: as §1
# OVCAR-8 = assay: Cytotoxicity against human OVCAR8 cells assessed as cell growth at 10^-5 M after 48 hrs by SRB assay; type: functional; conditions: OVCAR-8, 48 h, read-out: Activity; summary of the method: as §1
# KM12 = assay: Cytotoxicity against human KM12 cells assessed as cell growth at 10^-5 M after 48 hrs by SRB assay; type: functional; conditions: KM12, 48 h, read-out: Activity; summary of the method: as §1
# HCT-116 = assay: Cytotoxicity against human HCT116 cells assessed as cell growth at 10^-5 M after 48 hrs by SRB assay; type: functional; conditions: HCT-116, 48 h, read-out: Activity; summary of the method: as §1
# MDA-MB-435 = assay: Cytotoxicity against human MDA-MB-435 cells assessed as cell growth at 10^-5 M after 48 hrs by SRB assay; type: functional; conditions: MDA-MB-435, 48 h, read-out: Activity; summary of the method: as §1
# U-251 = assay: Cytotoxicity against human U251 cells assessed as cell growth at 10^-5 M after 48 hrs by SRB assay; type: functional; conditions: U-251, 48 h, read-out: Activity; summary of the method: as §2
# HOP-92 = assay: Cytotoxicity against human HOP92 cells assessed as cell growth at 10^-5 M after 48 hrs by SRB assay; type: functional; conditions: HOP-92, 48 h, read-out: Activity; summary of the method: as §1
# Rattus norvegicus = assay: Antiinflammatory activity in albino rat assessed as inhibition of carrageenan-induced paw edema at 0.28 mmol/kg, po after 2 hrs relative to control; type: functional
# Summary of the method: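 Adult male albino rats (120–140 g), four per group, fasted 24 h with water allowed. Test agent suspended in 0.5% w/v aqueous CMC and given orally at 0.28 mmol/kg; controls received CMC alone. After 30 min, 0.1 mL fresh 1% carrageenan in saline was injected subplantar into the right hind paw and saline into the left. Paw thickness was measured by Vernier caliper; % inhibition = [(VR−VL)control − (VR−VL)treated]/(VR−VL)control ×100. Mean ± SEM, one-way ANOVA.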
# RPMI-8226 = assay: Cytotoxicity against human RPMI8226 cells assessed as cell growth at 10^-5 M after 48 hrs by SRB assay; type: functional; conditions: RPMI-8226, 48 h, read-out: Activity; summary of the method: as §1
# SN12C = assay: Cytotoxicity against human SN12C cells assessed as cell growth at 10^-5 M after 48 hrs by SRB assay; type: functional; conditions: read-out: Activity; summary of the method: as §2
# HT-29 = assay: Cytotoxicity against human HT-29 cells assessed as cell growth at 10^-5 M after 48 hrs by SRB assay; type: functional; conditions: HT-29, 48 h, read-out: Activity; summary of the method: as §1
# PC-3 = assay: Cytotoxicity against human PC3 cells assessed as cell growth at 10^-5 M after 48 hrs by SRB assay; type: functional; conditions: PC-3, 48 h, read-out: Activity; summary of the method: as §1
compound,measurement,setting,value
COc1cc(-c2nnc(SC/C(=N/O)c3ccccc3)n2-c2ccccc2)cc(OC)c1OC,growth at 10 µM,A498,98.4%
same,growth at 10 µM,HL-60(TB),81.1%
same,growth at 10 µM,SK-OV-3,110%
same,growth at 10 µM,T47D,88.8%
same,Activity,[1],0.14 mol/mol
same,growth at 10 µM,Malme-3M,95.3%
same,growth at 10 µM,NCI/ADR-RES,98.8%
same,growth at 10 µM,HCC 2998,108%
same,growth at 10 µM,NCI-H522,82.1%
same,Activity,[2],0.07 mol/mol
same,growth at 10 µM,NCI-H226,94.1%
same,growth at 10 µM,CCRF-CEM,88.5%
same,growth at 10 µM,HOP-62,101%
same,growth at 10 µM,NCI-H23,92.5%
same,growth at 10 µM,MDA-MB-468,119%
same,growth at 10 µM,LOX IMVI,91.7%
same,growth at 10 µM,786-0,94.7%
same,growth at 10 µM,[3],97.9%
same,growth at 10 µM,OVCAR-8,98.3%
same,growth at 10 µM,KM12,108%
same,growth at 10 µM,HCT-116,92.7%
same,growth at 10 µM,MDA-MB-435,104%
same,growth at 10 µM,U-251,94.1%
same,growth at 10 µM,HOP-92,81.2%
same,inhibition in vivo at 280 µmol/kg,Rattus norvegicus,61%
same,growth at 10 µM,RPMI-8226,73.6%
same,growth at 10 µM,SN12C,95.8%
same,growth at 10 µM,HT-29,99.5%
same,growth at 10 µM,PC-3,92.1%
